Measured values as given in ChEMBL document CHEMBL4017500 (J Med Chem, 2017).
Calls of active or inactive are those of the source. The calls are words filed in the database; no cut-off is given here.

Columns and labels:
[1] = biological target: Metallo-beta-lactamase type 2 (Klebsiella pneumoniae) (UniProt C7C422); test: Inhibition of NDM1 in Klebsiella pneumoniae isolate Pd1.53 assessed as potentiation of imipenem-induced antibacterial activity by measuring imipenem MIC at 100 mg/L after 18 to 20 hrs by broth microdilution assay (reference value: 8 mg/L)
[2] = biological target: 72 kDa type IV collagenase (Homo sapiens) (UniProt P08253); test: Inhibition of human MMP2 (Tyr110 to Asp452 residues) expressed in yeast at 10 uM using Mca-Pro-LeuGly-Leu-Dpa-Ala-Arg-NH2.AcOH as substrate preincubated for 30 mins followed by substrate addition measured after 20 mins by fluorescence assay relative to control
Procedure, shortened: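 Human recombinant MMP-2 (1.16 U/well) or MMP-12 (0.007 U/well) in 50 mM HEPES, 10 mM CaCl2, 0.05% Brij-35, pH 7.5. Enzyme and inhibitor pre-incubated 30 min at 37 °C, then OmniMMP fluorogenic substrate (4 μM) added. Fluorescence rise followed 20 min at ex/em 320/400 nm. Activity relative to no-inhibitor wells, with 200 μM NSA as 0%. Run in triplicate.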

Escherichia coli [3] = test: Effect on growth of Escherichia coli isolate Ch8.72 at 100 mg/L after 18 to 20 hrs by broth microdilution assay
Procedure, shortened: (§1)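 Mueller-Hinton broth microdilution per CLSI, triplicate. blaNDM-1 clinical isolates grown from OD600 0.1 to 0.224 (~1–2 × 10^8 CFU/mL), diluted 3 μL into 4997 μL MH, and 100 μL added to 100 μL of compound (100 mg/L) alone. Incubated 37 °C for 18–20 h, then scored for growth.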

[4] = biological target: Metallo-beta-lactamase type 2 (Klebsiella pneumoniae) (UniProt C7C422); test: Inhibition of NDM1 in Klebsiella pneumoniae isolate Pd1.55 assessed as potentiation of imipenem-induced antibacterial activity by measuring imipenem MIC at 100 mg/L after 18 to 20 hrs by broth microdilution assay (reference value: 8 mg/L)
Escherichia coli [5] = test: Inhibition of NDM1 in Escherichia coli isolate Ah8.71 assessed as potentiation of imipenem-induced antibacterial activity by measuring imipenem MIC at 100 mg/L after 18 to 20 hrs by broth microdilution assay (reference value: 16 mg/L)
Bacteria [6] = test: Inhibition of bacterial MBP-fused NDM1 expressed in Escherichia coli BL21(DE3) ausing fluorocillin as substrate preincubated for 20 mins followed by substrate addition measured at 1 sec time interval for 25 mins in presence of ZnSO4 by fluorescence assay
[7] = biological target: Metallo-beta-lactamase type 2 (Klebsiella pneumoniae) (UniProt C7C422); test: Inhibition of NDM1 in Klebsiella pneumoniae isolate Pd1.54 assessed as potentiation of imipenem-induced antibacterial activity by measuring imipenem MIC at 100 mg/L after 18 to 20 hrs by broth microdilution assay (reference value: 8 mg/L)
[8] = biological target: Metallo-beta-lactamase type 2 (Klebsiella pneumoniae) (UniProt C7C422); test: Inhibition of NDM1 in Klebsiella pneumoniae isolate Pd1.49 assessed as potentiation of imipenem-induced antibacterial activity by measuring imipenem MIC at 100 mg/L after 18 to 20 hrs by broth microdilution assay (reference value: 4 mg/L)
Escherichia coli [9] = test: Effect on growth of Escherichia coli isolate Ch8.69 at 100 mg/L after 18 to 20 hrs by broth microdilution assay; procedure, shortened: as §1
Klebsiella pneumoniae [10] = test: Effect on growth of Klebsiella pneumoniae isolate Pd1.53 at 100 mg/L after 18 to 20 hrs by broth microdilution assay; procedure, shortened: as §1
Bacteria [11] = test: Binding affinity to bacterial NDM-1 expressed in Escherichia coli BL21(DE3) assessed as Zn2+ stripping at
Procedure, shortened: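 NDM-1 (8 μM final) in 50 mM HEPES pH 7.5 mixed with compound at 0–128 μM for 30 min. Then dialyzed 4 h against metal-free 50 mM HEPES pH 7.5. Residual Zn(II) measured by ICP-AES at 213.856 nm.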

Bacteria [12] = test: Binding affinity to bacterial CoCoNDM-1 expressed in Escherichia coli BL21(DE3) assessed as CoCoNDM-1-compound ternary complex formation at 1 equiv by 1H NMR spectroscopic method
Procedure, shortened: (§2)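 Apo-NDM-1 concentrated to ~1 mM and loaded with 2 equiv CoCl2. Samples in 50 mM HEPES, 150 mM NaCl, 10% D2O, pH 6.8. Compounds from 50–100 mM DMSO stocks titrated in ~5 μL aliquots. 1H spectra recorded at 292 K, 300.16 MHz.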

Klebsiella pneumoniae [13] = test: Effect on growth of Klebsiella pneumoniae isolate Cm1.63 at 100 mg/L after 18 to 20 hrs by broth microdilution assay; procedure, shortened: as §1
Bacteria [14] = test: Binding affinity to bacterial CoCoNDM-1 expressed in Escherichia coli BL21(DE3) assessed as metal stripping at 2 equiv by 1H NMR spectroscopic method; procedure, shortened: as §2
[15] = biological target: Metallo-beta-lactamase type 2 (Klebsiella pneumoniae) (UniProt C7C422); test: Inhibition of NDM1 in Klebsiella pneumoniae isolate Cm1.63 assessed as potentiation of imipenem-induced antibacterial activity by measuring imipenem MIC at 100 mg/L after 18 to 20 hrs by broth microdilution assay (reference value: 8 mg/L)
[16] = biological target: Metallo-beta-lactamase type 2 (Klebsiella pneumoniae) (UniProt C7C422); test: Inhibition of NDM1 in Klebsiella pneumoniae isolate Pd1.48 assessed as potentiation of imipenem-induced antibacterial activity by measuring imipenem MIC at 100 mg/L after 18 to 20 hrs by broth microdilution assay (reference value: 8 mg/L)
Bacteria [17] = test: Binding affinity to bacterial CoCoNDM-1 expressed in Escherichia coli BL21(DE3) assessed as CoCoNDM-1-compound ternary complex formation at 1 equiv by 1H […] spectroscopic method
[18] = biological target: Metallo-beta-lactamase type 2 (Klebsiella pneumoniae) (UniProt C7C422); test: Inhibition of NDM1 in Klebsiella pneumoniae isolate Pd1.50 assessed as potentiation of imipenem-induced antibacterial activity by measuring imipenem MIC at 100 mg/L after 18 to 20 hrs by broth microdilution assay (reference value: 8 mg/L)
[19] = Inhibition of bacterial MBP-fused NDM1 expressed in Escherichia coli BL21(DE3) ausing chromacef as substrate preincubated for 20 mins followed by substrate addition measured after 0.3 mins; parameters: species or system Bacteria
Procedure, shortened: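 Preincubated 20 min, then 3 μM substrate (~3×KM) added. A442 followed ~0.3 min at 25 °C. Activity scaled to uninhibited (100%) and no-enzyme (0%) controls, fitted to a Hill-type equation.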

Escherichia coli [20] = test: Effect on growth of Escherichia coli isolate Ah8.74 at 100 mg/L after 18 to 20 hrs by broth microdilution assay; procedure, shortened: as §1
[21] = Metal chelating activity assessed as Co2+-compound complex formation at 1 equiv by 1H NMR spectroscopic method; assay type: functional
Procedure, shortened: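 Apo-NDM-1 concentrated to ~1 mM and given 2 equivalents of CoCl2, in 50 mM HEPES, 150 mM NaCl, 10% D2O, pH 6.8. Compounds, from DMSO stocks of 50–100 mM, titrated in. 1H NMR spectra recorded at 292 K at 300.16 MHz.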

[22] = biological target: Metallo-beta-lactamase type 2 (Klebsiella pneumoniae) (UniProt C7C422); test: Inhibition of NDM1 in Klebsiella pneumoniae isolate Cm1.62 assessed as potentiation of imipenem-induced antibacterial activity by measuring imipenem MIC at 100 mg/L after 18 to 20 hrs by broth microdilution assay (reference value: 16 mg/L)

Sequence of Metallo-beta-lactamase type 2 (Klebsiella pneumoniae) (C7C422 whole entry, the tested form may be a part): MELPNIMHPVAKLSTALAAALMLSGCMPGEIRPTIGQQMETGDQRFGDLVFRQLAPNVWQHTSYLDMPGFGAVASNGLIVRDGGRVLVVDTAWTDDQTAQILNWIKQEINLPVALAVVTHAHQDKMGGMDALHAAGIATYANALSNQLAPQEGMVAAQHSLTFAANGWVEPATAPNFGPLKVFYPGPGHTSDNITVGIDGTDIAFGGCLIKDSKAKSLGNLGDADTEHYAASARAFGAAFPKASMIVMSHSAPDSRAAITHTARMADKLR
Sequence of 72 kDa type IV collagenase (Homo sapiens) (P08253 110-660 limits assumed): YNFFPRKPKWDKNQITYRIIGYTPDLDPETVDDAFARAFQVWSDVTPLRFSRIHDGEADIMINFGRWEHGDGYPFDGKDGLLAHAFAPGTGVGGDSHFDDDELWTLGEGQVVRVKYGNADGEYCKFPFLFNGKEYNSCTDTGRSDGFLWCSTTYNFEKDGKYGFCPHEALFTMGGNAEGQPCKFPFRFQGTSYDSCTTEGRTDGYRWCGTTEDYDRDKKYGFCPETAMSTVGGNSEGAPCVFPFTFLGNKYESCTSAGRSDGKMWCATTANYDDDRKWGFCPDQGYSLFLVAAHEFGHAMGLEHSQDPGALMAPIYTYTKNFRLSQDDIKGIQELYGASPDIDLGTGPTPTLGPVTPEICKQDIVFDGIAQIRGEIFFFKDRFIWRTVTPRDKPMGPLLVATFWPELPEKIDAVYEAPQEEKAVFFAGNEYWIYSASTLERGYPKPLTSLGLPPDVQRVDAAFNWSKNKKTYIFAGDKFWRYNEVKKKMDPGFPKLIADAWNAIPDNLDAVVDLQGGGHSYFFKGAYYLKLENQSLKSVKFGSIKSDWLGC

With `Nc1cccc(-c2cc(C(=O)O)nc(C(=O)O)c2)c1` the MIC [1] was 0.5 µg/mL, the inhibition [2] was under 6% and the Activity (Escherichia coli [3]) was “Non-Toxic”. For the same molecule, the MIC [4] was 0.5 µg/mL, the MIC (Escherichia coli [5]) was 1 µg/mL and the inhibition (Bacteria [6]) was “Active”. The MIC [7] was 0.5 µg/mL, the MIC [8] was 1 µg/mL and the Activity (Escherichia coli [9]) was “Non-Toxic”. The Activity (Klebsiella pneumoniae [10]) was “Non-Toxic”, the Activity (Bacteria [11]) was “inactive” and the Activity (Bacteria [12]) was “Active”. For the same molecule, the Activity (Klebsiella pneumoniae [13]) was “Non-Toxic”, the Activity (Bacteria [14]) was “Active” and the MIC [15] was 1 µg/mL. For the same molecule, the MIC [16] was 0.5 µg/mL, the Activity (Bacteria [17]) was “Active” and the MIC [18] was 0.5 µg/mL. For the same molecule, the IC50 [19] was 320 nM, the Activity (Escherichia coli [20]) was “Non-Toxic” and the Activity [21] was “Active”. The MIC [22] was 1 µg/mL.
